Assay results from different studies.
Lines come from different studies, so protocols differ.
Target: Tyrosine-protein kinase Fyn (FYN, Homo sapiens, UniProt P06241)

Structure (SMILES) | observed | mode | method | tested at | measurement | value
Cn1cc(-c2cc(F)cc(N3CCn4c(cc5c4CCCC5)C3=O)c2CO)cc(Nc2ccc(N3CCN(C4COC4)CC3)cn2)c1=O | enzyme activity | inhibitor |  | 0.1 µM | inhibition | 8%
C#Cc1n[nH]c2c(-c3cn([C@@H](C)c4ccccc4)c(=O)[nH]c3=O)cc(F)cc12 | enzyme activity | inhibitor |  | 0.1 µM | inhibition | 0.7%
Cn1cc(-c2cccc(N3CCc4c(sc5c4CC(C)(C)C5)C3=O)c2CO)cc(Nc2ccncn2)c1=O | enzyme activity | inhibitor |  | 1 µM | inhibition | 6%
Cn1cncc1[C@](O)(COc1ccc(C#N)cc1-c1ccc(OC(F)(F)F)cc1)c1ccc(C#N)cc1 | cell-free assay |  | competition with immobilised ligand | 1 µM | remaining binding | 100%
CC(C)(C)c1cc(C=C(C#N)C#N)cc(Br)c1O | enzyme activity | inhibitor |  | 0.5 µM | remaining activity | 67.2%
N#CC1(c2ccccn2)CCN(Cc2cc(C(=O)O)c(=O)n3ccccc23)CC1 | cell-free assay |  | competition with immobilised ligand | 1 µM | remaining binding | 99%
Cc1ncc(C)n2nc(/C=C/c3nc(N4CCCC4)cc(N4CCOCC4)n3)nc12 | enzyme activity | inhibitor |  | 10 µM | inhibition | 9%
C#Cc1n[nH]c2c(-c3cn([C@@H](C)c4ccccn4)c(=O)[nH]c3=O)cc(F)cc12 | enzyme activity | inhibitor |  | 0.1 µM | inhibition | 1.4%
O=C(Nc1cccnn1)N1CCN([C@@H]2CCOc3cc(C(F)(F)F)ccc32)CC1 | enzyme activity | inhibitor |  | 20 µM | inhibition | 0%
O=c1[nH]c2ccccc2n1C1CCN(Cc2ccc(-c3[nH]c4cc5ncnc5cc4nc3-c3ccccc3)cc2)CC1 | cell-free assay |  |  | 0.5 µM | remaining signal | 101%
Cc1nn(C)cc1-c1nc2c(N3CCN(Cc4ccc(Cl)cc4)CC3)c(Cl)cnc2[nH]1 | binding |  | competition with immobilised ligand | 1 µM | remaining binding | 100%
COc1ncccc1-c1cnn2ccc(N3CCN(C(=O)OC(C)C)CC3)nc12 | binding |  | competition with immobilised ligand | 1 µM | remaining binding | 49%
Nc1ncc(-c2nc(N3CCOCC3)nc(N3CCOCC3)n2)c(C(F)F)n1 | binding |  | competition with immobilised ligand | 10 µM | remaining binding | 100%
